Results taken from ChEMBL document CHEMBL1138855, “Topomimetics of amphipathic beta-sheet and helix-forming bactericidal peptides neutralize lipopolysaccharide endotoxins” (J Med Chem, 2006).
The source made the active and inactive calls. The calls are words filed in the database; no cut-off is given here.

Key:
Pseudomonas aeruginosa [1] = test: Antibacterial activity against Pseudomonas aeruginosa assessed as LPS neutralisation at 5 uM by LAL assay; type: functional, organism-based
Salmonella typhimurium [2] = test: Antibacterial activity against Salmonella Typhimurium assessed as LPS neutralisation by LAL assay; type: functional, organism-based, Salmonella enterica subsp. enterica serovar Typhimurium; conditions: Salmonella enterica
In short: (§1)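 LPS was used at 0.04 units: 0.01 ng for E. coli 055:B5, 0.01 ng for E. coli 0111:B4, 0.003 ng for K. pneumoniae, 0.01 ng for P. aeruginosa, 0.03 ng for S. typhimurium and 0.03 ng for S. marcescens. IC50 came from sigmoidal fits of dose-response curves.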

Escherichia coli [3] = test: Antibacterial activity against Escherichia coli 055:B5 assessed as LPS neutralisation by LAL assay; type: functional, organism-based; in short: as §1
Klebsiella pneumoniae [4] = test: Antibacterial activity against Klebsiella pneumoniae assessed as LPS neutralisation by LAL assay at 5 uM; type: functional, organism-based
Escherichia coli [5] = test: Antibacterial activity against Escherichia coli 0111:B4 assessed as LPS neutralisation by LAL assay; type: functional, organism-based; in short: as §1
Klebsiella pneumoniae [6] = test: Antibacterial activity against Klebsiella pneumoniae assessed as LPS neutralisation by LAL assay; type: functional, organism-based; in short: as §1
Pseudomonas aeruginosa [7] = test: Antibacterial activity against Pseudomonas aeruginosa assessed as LPS neutralisation by LAL assay; type: functional, organism-based; in short: as §1
Serratia marcescens [8] = test: Antibacterial activity against Serratia marcescens assessed as LPS neutralisation by LAL assay at 5 uM; type: functional, organism-based
Salmonella typhimurium [9] = test: Antibacterial activity against Salmonella Typhimurium assessed as LPS neutralisation by LAL assay at 5 uM; type: functional, organism-based; conditions: Salmonella enterica subsp. enterica serovar Typhimurium
Mus musculus [10] = test: Survival of Escherichia coli 0111:B4 LPS-challenged C57/BL6 mouse at 50 mg/kg, ip after 120 hrs relative to control; type: functional; conditions: route intraperitoneal
In short: (§2)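 Male C57/BL6 mice (n = 4–8/group) received a lethal LPS dose: 500 µg for E. coli 0111:B4, 600 µg for E. coli 055:B5 and 600 µg for Salmonella. LPS was premixed with compound in 2% DMSO v/v for 30 min, then injected i.p. Controls got DMSO alone or compound alone. Survival was followed for up to 120 h, and mean survival time was compared by Student's t-test.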

Mus musculus [11] = test: Survival of Escherichia coli 055:B5 LPS-challenged C57/BL6 mouse at 5 mg/kg, ip after 120 hrs relative 10 control; type: functional, organism-based; design: dose 5 mg/kg; in short: as §2
Serratia marcescens [12] = test: Antibacterial activity against Serratia marcescens assessed as LPS neutralisation by LAL assay; type: functional, organism-based; in short: as §1
Mus musculus [13] = test: Survival of Salmonella LPS-challenged C57/BL6 mouse at 50 mg/kg, ip after 120 hrs relative to control; type: functional; conditions: route intraperitoneal; in short: as §2
Escherichia coli [14] = test: Antibacterial activity against Escherichia coli 0111:B4 assessed as LPS neutralisation at 5 uM by LAL assay; type: functional, organism-based
Mus musculus [15] = test: Survival of Escherichia coli 055:B5 LPS-challenged C57/BL6 mouse at 50 mg/kg, ip after 120 hrs relative to control; type: functional; conditions: route intraperitoneal; in short: as §2

Row | Compound | Activity (Pseudomonas aeruginosa [1]) | IC50 (Salmonella typhimurium [2]) | IC50 (Escherichia coli [3]) | Activity (Klebsiella pneumoniae [4]) | IC50 (Escherichia coli [5]) | IC50 (Klebsiella pneumoniae [6]) | IC50 (Pseudomonas aeruginosa [7]) | Activity (Serratia marcescens [8]) | Activity (Salmonella typhimurium [9]) | survival at 50 mg/kg (Mus musculus [10]) | Activity (Mus musculus [11]) | IC50 (Serratia marcescens [12]) | survival at 50 mg/kg (Mus musculus [13]) | Activity (Escherichia coli [14]) | survival at 50 mg/kg (Mus musculus [15])
1 | N=C(N)NCCOc1c2cccc1Cc1cccc(c1O)Cc1cccc(c1OCC(=O)NC(=N)N)Cc1cccc(c1O)C2 | inactive | > 5000 nM | 4.1 µM | inactive | 3.9 µM |  |  |  |  |  |  |  |  |  | 
2 | CC(C)CCOc1c2cc(CCC(=O)NCCN(C)C)cc1Cc1cc(CCC(=O)NCCN(C)C)cc(c1OCCC(C)C)Cc1cc(CCC(=O)NCCN(C)C)cc(c1OCCC(C)C)Cc1cc(CCC(=O)NCCN(C)C)cc(c1OCCC(C)C)C2 | inactive | 3200 nM | > 5 µM |  | > 5 µM | 2400 nM |  |  |  |  |  |  |  |  | 
3 | CC(C)(C)c1cc2c(OCc3cn(CCN)nn3)c(c1)Cc1cc(C(C)(C)C)cc(c1OCc1cn(CCN)nn1)Cc1cc(OCc3cnnn3CCN)cc(c1C(C)(C)C)Cc1cc(C(C)(C)C)cc(c1OCc1cn(CCN)nn1)C2 |  |  | 0.6 µM |  | 1.5 µM | 900 nM | 1000 nM | inactive | inactive |  |  |  |  |  | 
4 | CC(C)(C)c1cc2c(OCc3cn(CCN)nn3)c(c1)Cc1cc(C(C)(C)C)cc(c1OCc1cn(CCN)nn1)Cc1cc(C(C)(C)C)cc(c1OCc1cn(CCN)nn1)Cc1cc(C(C)(C)C)cc(c1OCc1cn(CCN)nn1)C2 |  | 1100 nM | 0.05 µM |  | 2.2 µM | 1000 nM | 2600 nM |  |  | 25% | inactive | > 5 µM | 100% |  | 
5 | CC(C)CCOc1c2cccc1Cc1cc(CCC(=O)O)cc(c1O)Cc1cccc(c1OCCC(C)C)Cc1cc(CCC(=O)O)cc(c1O)C2 | inactive |  | > 5 µM | inactive | > 5 µM |  |  |  | inactive |  |  |  |  |  | 
6 | CC(C)(C)c1cc2c(O)c(c1)Cc1cc(C(C)(C)C)cc(c1OCCNC(=N)N)Cc1cc(C(C)(C)C)cc(c1O)Cc1cc(C(C)(C)C)cc(c1OCCN)C2 | inactive | 2600 nM | 4.1 µM | inactive | > 5 µM |  |  |  |  |  |  |  |  |  | 
7 | CC(C)CCOc1c2cccc1Cc1cc(CCCOP(=O)(O)O)cc(c1O)Cc1cccc(c1OCCC(C)C)Cc1cc(CCCOP(=O)(O)O)cc(c1O)C2 | inactive |  | > 5 µM | inactive |  |  |  |  | inactive |  |  |  |  | inactive | 
8 | CN(C)CCNC(=O)COc1c2cccc1Cc1cccc(c1OCC(=O)NCCN(C)C)Cc1cccc(c1OCC(=O)NCCN(C)C)Cc1cccc(c1OCC(=O)NCCN(C)C)C2 [OTX-008] | inactive |  | 3.4 µM |  | > 5 µM | 1500 nM |  |  | inactive |  |  | > 5 µM |  |  | 
9 | CC(C)CCOc1c2cccc1Cc1cc(CCCOS(=O)(=O)O)cc(c1O)Cc1cccc(c1OCCC(C)C)Cc1cc(CCCOS(=O)(=O)O)cc(c1O)C2 | inactive |  | 5 µM |  | 5 µM | 2100 nM |  |  | inactive |  |  | 4.2 µM |  |  | 
10 | CC(C)(C)c1cc2c(OCCCCN)c(c1)Cc1cc(C(C)(C)C)cc(c1OCCCCNC(=N)N)Cc1cc(C(C)(C)C)cc(c1OCCCCNC(=N)N)Cc1cc(C(C)(C)C)cc(c1OCCCCNC(=N)N)C2 |  | 600 nM | 0.1 µM |  | 0.4 µM | 500 nM | 800 nM |  |  |  |  | 3.2 µM |  |  | 
11 | CCCc1cc2c(OCC(=O)NCCN(C)C)c(c1)Cc1cc(CCC)cc(c1OCC(=O)NCCN(C)C)Cc1cc(CCC)cc(c1OCC(=O)NCCN(C)C)Cc1cc(CCC)cc(c1OCC(=O)NCCN(C)C)C2 | inactive | 4100 nM | 4.4 µM |  | > 5 µM | 80 nM |  |  |  |  |  |  |  |  | 
12 | CCCc1cc2c(OCC(=O)NCCN(C)C)c(c1)Cc1cc(CC(C)C)cc(c1OCC(=O)NCCN(C)C)Cc1cc(CCC)cc(c1OCC(=O)NCCN(C)C)Cc1cc(CC(C)C)cc(c1OCC(=O)NCCN(C)C)C2 |  | 3100 nM | 3.8 µM |  | 3.7 µM | 2100 nM | > 5000 nM |  |  |  |  |  |  |  | 
13 | NCCNC(=O)COc1c2cccc1Cc1cccc(c1O)Cc1cccc(c1OCC(=O)NCCN)Cc1cccc(c1O)C2 | inactive | > 5000 nM | > 5 µM | inactive |  |  |  |  |  |  |  |  |  | inactive | 
14 | CC(C)Cc1cc2c(OCC(=O)NCCN(C)C)c(c1)Cc1cc(CC(C)C)cc(c1OCC(=O)NCCN(C)C)Cc1cc(C(C)C)cc(c1OCC(=O)NCCN(C)C)Cc1cc(CC(C)C)cc(c1OCC(=O)NCCN(C)C)C2 |  | 400 nM | 0.006 µM |  | 3.1 µM | 1000 nM | 4200 nM |  |  |  | inactive |  | 80% |  | 60%
15 | CC(C)(C)c1cc2c(O)c(c1)Cc1cc(C(C)(C)C)cc(c1OCCNC(=N)N)Cc1cc(C(C)(C)C)cc(c1O)Cc1cc(C(C)(C)C)cc(c1OCCNC(=N)N)C2 | inactive | 4400 nM | > 5 µM | inactive |  |  |  |  |  |  |  |  |  |  | 
16 | C=CCc1cc2c(OCC(=O)NCCN(C)C)c(c1)Cc1cc(CC(=C)C)cc(c1OCC(=O)NCCN(C)C)Cc1cc(CC=C)cc(c1OCC(=O)NCCN(C)C)Cc1cc(CC(=C)C)cc(c1OCC(=O)NCCN(C)C)C2 |  | > 5000 nM | 3.6 µM | inactive | 4.7 µM |  | > 5000 nM |  |  |  |  |  |  |  | 
17 | CN(C)CCNC(=O)COc1c2cc(C(C)(C)C)cc1Cc1cc(C(C)(C)C)cc(c1OCC(=O)NCCN(C)C)Cc1cc(C(C)(C)C)cc(c1OCC(=O)NCCN(C)C)Cc1cc(C(C)(C)C)cc(c1OCC(=O)NCCN(C)C)C2 |  | 600 nM | > 5 µM |  | 1.4 µM | 1500 nM | > 5000 nM |  |  |  |  | 3.4 µM |  |  | 
18 | CC(C)(C)c1cc2c(OCC(=O)NCCN)c(c1)Cc1cc(C(C)(C)C)cc(c1OCC(=O)NCCN)Cc1cc(C(C)(C)C)cc(c1OCC(=O)NCCN)Cc1cc(C(C)(C)C)cc(c1OCC(=O)NCCN)C2 |  | 600 nM | 0.9 µM |  | 1.6 µM | 300 nM | 800 nM |  |  |  |  | 1.5 µM |  |  | 
19 | CC(C)(C)c1cc2c(OCCCCN)c(c1)Cc1cc(C(C)(C)C)cc(c1OCCCCN)Cc1cc(C(C)(C)C)cc(c1OCCCCN)Cc1cc(C(C)(C)C)cc(c1OCCCCN)C2 |  | 200 nM | 1.3 µM |  | 0.1 µM | 500 nM | 500 nM |  |  |  |  | 4.5 µM |  |  | 
20 | CCCc1cc2c(OCC(=O)NCCN(C)C)c(c1)Cc1cc(CCC)cc(c1OCC(=O)NCCN(C)C)Cc1cc(CCC)cc(c1OCC(=O)NCCN(C)C)Cc1cc(OCC(=O)NCCN(C)C)cc(c1CCC)C2 | inactive | 800 nM | 0.05 µM |  | 2.7 µM | 400 nM |  | inactive |  |  |  |  |  |  | 
21 | CN(C)CCNC(=O)COc1c2cccc1Cc1cccc(c1O)Cc1cccc(c1OCC(=O)NCCN(C)C)Cc1cccc(c1O)C2 | inactive | > 5000 nM | > 5 µM | inactive | > 5 µM |  |  |  |  |  |  |  |  |  | 
